Measured values taken from ChEMBL document CHEMBL4831547, “DNDI-6148: A Novel Benzoxaborole Preclinical Candidate for the Treatment of Visceral Leishmaniasis” (J Med Chem, 2021).

How the values were obtained:
[1] = Selectivity index, ratio of CC50 for human MRC5 cells to EC50 for Leishmania infantum MHOM/MA(BE)/67/ITMAP263; assay type: toxicity; conditions: read-out: Ratio CC50/EC50
[2] = Drug metabolism in rat assessed as M12 metabolite formation; assay type: ADME
[3] = Drug metabolism in mouse assessed as M12 metabolite formation; assay type: ADME
[4] = Drug metabolism in dog assessed as M12 metabolite formation; assay type: ADME, Canis lupus familiaris
[5] = Drug metabolism in human assessed as M12 metabolite formation; assay type: ADME
[6] = Drug metabolism in hamster assessed as M12 metabolite formation; assay type: ADME, Mesocricetus auratus
[7] = Toxicity in Sprague-Dawley rat at 50 mg/kg administered daily for 14 days; assay type: organism-based; conditions: in vivo, 336 h, time 14 day
Method in brief: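 Exploratory 14-day toxicology study with daily dosing in male and female Sprague-Dawley rats.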

[8] = Drug metabolism in dog liver microsomes at 10 uM incubated for 60 mins by LC-UV/MS analysis; assay type: ADME, Canis lupus familiaris, Microsome; conditions: 1 h
Method in brief: (§1)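 Incubated at 10 μM with liver microsomes (1 mg/mL) from Beagle dog or Sprague-Dawley rat for 60 min. Reactions were stopped by precipitation with formic acid/acetonitrile, and metabolites were identified by LC-UV-MSn (n = 1–2).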

[9] = Genotoxicity in Salmonella typhimurium TA100 over 1 to 1000 ug in presence of S9 fraction by Ames test; assay type: toxicity, subcellular; conditions: salmonella enterica subsp. enterica serovar typhimurium, dose 1-1000 µg
Method in brief: (§2)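 Mini-Ames reverse mutation screen in S. typhimurium TA98 and TA100, run with and without induced rat liver S9. Doses were 1.5, 4, 10, 25, 64, 160, 400 and 1000 μg per well. Positive controls were 2-aminoanthracene, 2-nitrofluorene and sodium azide; DMSO was the negative control.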

[10] = Drug metabolism in Sprague-Dawley rat liver microsomes at 10 uM incubated for 60 mins by LC-UV/MS analysis; assay type: ADME, Microsome; conditions: 1 h; method in brief: as §1
[11] = Clearance in human; assay type: ADME
[12] = Permeability of compound in dog MDCK-MDR1 cells at 2 uM after 150 min by LC-MS/MS analysis; assay type: ADME, cell-based, Canis lupus familiaris; conditions: mdck-mdr1, 2.5 h
Method in brief: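 Bidirectional MDCK-MDR1 monolayer permeability. A→B and B→A transport was measured in triplicate over 150 min at 37 °C, 5% CO2, and quantified by LC-MS/MS as analyte/internal standard peak-area ratio.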

[13] = Genotoxicity in Salmonella typhimurium TA100 over 1 to 1000 ug in absence of S9 fraction by Ames test; assay type: toxicity; conditions: salmonella enterica subsp. enterica serovar typhimurium, dose 1-1000 µg; method in brief: as §2
[14] = Drug metabolism in human liver microsomes at 10 uM incubated for 60 mins by LC-UV/MS analysis; assay type: ADME, Microsome; conditions: 1 h
[15] = Genotoxicity in Salmonella typhimurium TA98 over 1 to 1000 ug in presence of S9 fraction by Ames test; assay type: toxicity, subcellular; conditions: salmonella enterica subsp. enterica serovar typhimurium, dose 1-1000 µg; method in brief: as §2
[16] = Genotoxicity in Salmonella typhimurium TA98 over 1 to 1000 ug in absence of S9 fraction by Ames test; assay type: toxicity; conditions: salmonella enterica subsp. enterica serovar typhimurium, dose 1-1000 µg; method in brief: as §2

Row | Compound | selectivity ratio [1] | other results
1 | O=C(Nc1ccc2c(c1)B(O)OC2)c1ccc(F)cc1C(F)(F)F | > 24 | –
2 | O=C(Nc1ccc2c(c1)B(O)OC2)c1cn(-c2ccccn2)nn1 | 30 | –
3 | Cc1c(C(=O)Nc2ccc3c(c2)B(O)OC3)cnn1CCC(F)(F)F | > 5 | –
4 | Cc1nn(-c2ccccn2)cc1C(=O)Nc1ccc2c(c1)B(O)OC2 | > 11 | –
5 | O=C(Nc1ccc2c(c1)B(O)OC2)c1cn(-c2ccc(Cl)cc2)nc1C(F)(F)F | 2 | –
6 | Cn1nc(C(=O)Nc2ccc3c(c2)B(O)OC3)cc1-c1ccccn1 | 31 | –
7 | Cc1cccc(-n2ncc(C(=O)Nc3ccc4c(c3)B(O)OC4)c2C)n1 | 25 | –
8 | O=C(Nc1ccc2c(c1)B(O)OC2)c1nnc(-c2ccccn2)o1 | > 32 | –
9 | COc1cccc(-n2ncc(C(=O)Nc3ccc4c(c3)B(O)OC4)c2C)n1 | 31 | –
10 | O=C(Nc1ccc2c(c1)B(O)OC2)c1cn(C2CCOCC2)nc1C(F)(F)F | > 21 | –
11 | O=C(Nc1ccc2c(c1)B(O)OC2)c1cc(-c2ccccn2)n[nH]1 | 8 | –
12 | Cn1nc(-c2ccccn2)cc1C(=O)Nc1ccc2c(c1)B(O)OC2 | > 2 | –
13 | O=C(Nc1ccc2c(c1)B(O)OC2)c1cn(CC(F)(F)F)nc1C(F)(F)F | > 40 | –
14 | O=C(Nc1ccc2c(c1)B(O)OC2)c1cn(-c2ccccn2)nc1C(F)(F)F | 1.6 | –
15 | Cc1c(C(=O)Nc2ccc3c(c2)B(O)OC3)cnn1-c1ccccn1 | 15 | –
16 | O=C(Nc1ccc2c(c1)B(O)OC2)c1cn(CCC(F)(F)F)nc1C(F)(F)F | 38 | –
17 | Cc1cccc(-n2nnc(C(=O)Nc3ccc4c(c3)B(O)OC4)c2C)n1 | > 10 | –
18 | COc1cccc(-n2nnc(C(=O)Nc3ccc4c(c3)B(O)OC4)c2C)n1 | > 80 | –
19 | Cc1c(-c2ccccn2)coc1C(=O)Nc1ccc2c(c1)B(O)OC2 | 37 | Drug metabolism [2]: Metabolite_Detected; Drug metabolism [3]: Metabolite_Detected; Drug metabolism [4]: Metabolite_Detected; Drug metabolism [5]: Metabolite_Detected; Drug metabolism [6]: Metabolite_Detected
20 | Cc1c(C(=O)Nc2ccc3c(c2)B(O)OC3)nnn1-c1cccnc1 | > 1.8 | –
21 | Cc1c(C(=O)Nc2ccc3c(c2)B(O)OC3)nnn1-c1ccccc1 | > 1.7 | –
22 | O=C(Nc1ccc2c(c1)B(O)OC2)c1cn(C2CCC2)nc1C(F)(F)F | 53 | –
23 | O=C(Nc1ccc2c(c1)B(O)OC2)c1cn(C(F)(F)F)nc1C(F)(F)F | > 31 | –
24 | Cc1nn(C2CCC2)cc1C(=O)Nc1ccc2c(c1)B(O)OC2 | > 4 | –
25 | COc1ccccc1-n1cc(C(=O)Nc2ccc3c(c2)B(O)OC3)c(C)n1 | 7.3 | –
26 | Cc1oc(C(=O)Nc2ccc3c(c2)B(O)OC3)cc1-c1ccccn1 | 18 | –
27 | Cc1c(-c2ccccn2)csc1C(=O)Nc1ccc2c(c1)B(O)OC2 | 4 | –
28 | Cc1c(C(=O)Nc2ccc3c(c2)B(O)OC3)nnn1-c1ccccn1 | > 39 | Activity [7]: Non-Toxic; Drug metabolism [8]: Metabolite_Notdetected; Activity [9]: Non-Toxic; Drug metabolism [10]: Metabolite_Notdetected; clearance [11]: 1 mL/min/kg; permeability [12]: Permeable; Activity [13]: Non-Toxic; Drug metabolism [14]: Metabolite_Notdetected; Activity [15]: Non-Toxic; Activity [16]: Non-Toxic
29 | Cc1nn(CCC(F)(F)F)cc1C(=O)Nc1ccc2c(c1)B(O)OC2 | > 11 | –
30 | CCCCCCCCCCCCCCCCOP(=O)([O-])OCC[N+](C)(C)C [MILTEFOSINE] | > 6.2 | –
